In ChEMBL document CHEMBL1132424, “Design, synthesis, and evaluation of a novel sequence-selective epoxide-containing DNA cross-linking agent based on the pyrrolo[2, 1-c][1,4]benzodiazepine system” (J Med Chem, 1999) one finds IC50 and ΔTm data, which are given here for 5 compounds.

Test [1] concerns A2780. Kind of test: In vitro cytotoxicity against. ovarian carcinoma cell line A2780. The class given is functional, cell-based, Homo sapiens. A digest of the protocol: (§1)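 Cells seeded and left to attach overnight, then exposed in quadruplicate wells to compound (20 mM DMSO stock diluted in growth medium) at final 100 µM to 2.5 nM for 96 h at 37 °C. Cells fixed with 10% trichloroacetic acid, stained with 0.4% sulforhodamine B, absorbance read at 540 nm. IC50 from concentration versus percent absorbance of untreated wells.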

Test [2] relates to A2780. Put plainly: In vitro cytotoxicity against. ovarian carcinoma cell line A2780cisR (cisplatin resistant counter part of A2780). The class given is functional, cell-based, Homo sapiens. In short, it runs like this:
as §1

Another test deals with CH1. Kind of test: In vitro cytotoxicity against ovarian carcinoma cell line CH1. The class given is functional, cell-based, Homo sapiens. A digest of the protocol:
as §1

Test [3] is described as follows: In vitro cytotoxicity against. ovarian carcinoma cell line CH1cisR (cisplatin resistant counter part of CH1). The class given is functional, cell-based, Homo sapiens. In short, it runs like this: as §1
Test [4] has as its system Nucleic Acid. Put plainly: Effect on thermal denaturation temperature of CT-DNA after incubation for 0 hours with the compound. The class given is functional. As to conditions: Bos taurus. In short, it runs like this:
(§2)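 Calf thymus duplex DNA (100 µM in phosphate) with PBD at 20 µM (1:5 PBD/DNA ratio), added from concentrated MeOH solution. Buffer was 10 mM sodium phosphate, 1 mM Na2EDTA, pH 7.00. Incubated at 37 °C for the stated time, then A260 read while heating 40-98 °C at 1 °C/min. Tm taken from d(A260)/dT maxima, MeOH-corrected. ΔTm = Tm(DNA+PBD) − Tm(DNA alone). Mean of three determinations.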

The test system of test [5] is Nucleic Acid. Put plainly: Effect on thermal denaturation temperature of CT-DNA after incubation for 18 hours with the compound. The conditions noted are these: Bos taurus. The class given is functional. In short, it runs like this: as §2
In test [6] the test system is Nucleic Acid. Put plainly: Effect on thermal denaturation temperature of CT-DNA after incubation for 36 hours with the compound. The class given is functional. As to conditions: Bos taurus. A digest of the protocol:
as §2

Test [7] has as its system Nucleic Acid. Put plainly: Effect on thermal denaturation temperature of CT-DNA after incubation for 4 hours with the compound. The class given is functional. As to conditions: Bos taurus. In short, it runs like this:
as §2

In a further test the test system is SK-OV-3. Kind of test: In vitro cytotoxicity against. ovarian carcinoma cell line SKOV-3. The class given is functional, cell-based, Homo sapiens. A digest of the protocol:
as §1

With `COc1cc2c(cc1OCC1CO1)N=C[C@@H]1CCCN1C2=O` (some centres undefined), the concentration for half-maximal inhibition (IC50) in the test on A2780 [1] (Homo sapiens, A2780) was 45 nM; with A2780 [2] (Homo sapiens, A2780), 200 nM; in the test with CH1 (Homo sapiens, CH1) it was 59 nM; in [3] (Homo sapiens, CH1cisR) it was 47 nM; in the test on SK-OV-3 (Homo sapiens, SK-OV-3) it was 1300 nM. The ΔTm in the test with Nucleic Acid [4] was 0.5 °C; in the test with Nucleic Acid [5], 1.3 °C; in the test on Nucleic Acid [6], 1.5 °C; in the test with Nucleic Acid [7], 0.8 °C.
With `COc1cc2c(cc1O)N=C[C@@H]1CCCN1C2=O`, the ΔTm was 0.3 °C in the test with Nucleic Acid [4], 0.7 °C with Nucleic Acid [5], 0.7 °C in the test with Nucleic Acid [6] and 0.5 °C in the test on Nucleic Acid [7].
Take CISPLATIN: the concentration for half-maximal inhibition (IC50) came to 160 nM in the test with A2780 [1] (a2780); 6100 nM with A2780 [2] (a2780); 29 nM in the test on CH1 (ch1); 170 nM in test [3] (ch1cisr); 4200 nM in the test with SK-OV-3 (sk-ov-3).
Turning to `C=CCOc1cc2c(cc1OC)C(=O)N1CCC[C@H]1C=N2`, the half-maximal inhibitory concentration (IC50) with A2780 [1] (Homo sapiens, A2780) worked out at 1050 nM; in the test with A2780 [2] (Homo sapiens, A2780) it was 1650 nM; with CH1 (Homo sapiens, CH1) it was 160 nM; in test [3] (Homo sapiens, CH1cisR) it was 135 nM; with SK-OV-3 (Homo sapiens, SK-OV-3) it was 3300 nM. In addition, the ΔTm stood at 0.4 °C in the test on Nucleic Acid [4], 0.8 °C with Nucleic Acid [5] and 0.7 °C with Nucleic Acid [7].
Take `COc1cc2c(cc1OCCCOc1cc3c(cc1OC)C(=O)N1CCC[C@H]1C=N3)N=C[C@@H]1CCCN1C2=O` [DSB-120]: the IC50 in the test with A2780 [1] (Homo sapiens, A2780) was 7.2 nM; in the test with A2780 [2] (Homo sapiens, A2780), 210 nM; with CH1 (Homo sapiens, CH1) it was 33 nM; in [3] (Homo sapiens, CH1cisR) it was 22 nM; in the test with SK-OV-3 (Homo sapiens, SK-OV-3), 740 nM. Further, the ΔTm in the test with Nucleic Acid [4] amounted to 10.2 °C; in the test with Nucleic Acid [5] it was 15.1 °C; in the test with Nucleic Acid [7], 13.1 °C.
